Active and inactive are the calls of the source. No cut-off for these calls is given here. Some results are limits rather than exact numbers.

We go through 17 compounds from ChEMBL document CHEMBL3758140, “Exploring the role of chloro and methyl substitutions in 2-phenylthiomethyl-benzoindole derivatives for 5-LOX enzyme inhibition” (Eur J Med Chem, 2016).

In assay [1] the target is T1, Polyunsaturated fatty acid 5-lipoxygenase (Homo sapiens, UniProt P09917).
T1 sequence (P09917 whole entry): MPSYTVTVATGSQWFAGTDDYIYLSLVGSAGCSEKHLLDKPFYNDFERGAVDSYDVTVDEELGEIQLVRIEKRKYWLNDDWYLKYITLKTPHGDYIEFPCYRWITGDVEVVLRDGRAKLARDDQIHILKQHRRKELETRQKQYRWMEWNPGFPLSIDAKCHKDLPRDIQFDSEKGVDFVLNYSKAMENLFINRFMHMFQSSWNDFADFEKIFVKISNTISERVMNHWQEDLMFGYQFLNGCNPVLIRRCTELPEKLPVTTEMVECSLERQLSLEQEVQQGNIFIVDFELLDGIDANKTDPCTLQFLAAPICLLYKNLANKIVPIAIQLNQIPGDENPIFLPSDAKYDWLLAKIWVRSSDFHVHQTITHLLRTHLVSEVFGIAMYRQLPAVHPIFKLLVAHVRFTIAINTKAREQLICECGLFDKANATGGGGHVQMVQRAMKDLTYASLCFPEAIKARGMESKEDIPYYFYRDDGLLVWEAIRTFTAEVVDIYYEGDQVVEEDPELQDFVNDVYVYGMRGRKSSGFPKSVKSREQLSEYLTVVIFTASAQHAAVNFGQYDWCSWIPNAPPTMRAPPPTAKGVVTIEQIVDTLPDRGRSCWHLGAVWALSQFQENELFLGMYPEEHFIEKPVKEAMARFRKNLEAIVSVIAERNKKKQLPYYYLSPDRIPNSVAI
The assay is described as follows: Inhibition of human recombinant 5-LOX expressed in Escherichia coli BL21 using arachidonic acid as substrate assessed as LTB4 formation preincubated for 15 mins measured after 10 mins by HPLC analysis. The gist of the method:
(§1)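 Human recombinant 5-LOX expressed in E. coli BL21 (pT3-5LO) at 37 °C, purified, and used immediately. 0.5 µg enzyme in PBS/EDTA preincubated with compound for 15 min at 4 °C, then prewarmed 30 s at 37 °C. Reaction started with 2 mM CaCl₂ plus 20 µM arachidonic acid, run 10 min at 37 °C, and metabolites analyzed by HPLC. Mean ± S.E.M., n = 3–4.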

Assay [2] concerns the target T1, Polyunsaturated fatty acid 5-lipoxygenase. The assay is described as follows: Inhibition of 5-LOX in human intact polymorphonuclear leukocytes preincubated for 15 mins with CaCl2, A23187 measured after 10 mins by HPLC analysis. The gist of the method: (§2)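 Human PMNL isolated from blood of healthy adult donors. 5 × 10⁶ cells in 1 ml PG buffer preincubated with compound for 15 min at 37 °C, then stimulated with 1 mM CaCl₂ plus 2.5 µM A23187. After 10 min at 37 °C, stopped with methanol, centrifuged, and supernatant products analyzed by HPLC. Mean ± S.E.M., n = 3–4.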

Assay [3] deals with Mus musculus. The assay is described as follows: Antiinflammatory activity in ICR mouse assessed as reduction in carrageenan-induced paw oedema volume at 20 mg/kg, ip administered 30 mins before carrageenan challenge measured after 0 to 6 hrs by hydroplethysmometer. The format is functional. More on the design: scale not given: the % may be the effect or the level left. A digest of the protocol:
(§3)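 Male ICR mice, 8 weeks, housed 5 per cage with 12:12 h light:dark cycle, 22 ± 1 °C, 60 ± 10% humidity, acclimatized at least 1 week. Compounds given i.p. (1–4 mg/kg; zileuton reference 20 mg/kg) 30 min before intraplantar carrageenan. Hind paw volume increase (oedema) followed for 6 h versus vehicle-treated group. Mean ± SEM, n = 6–8 per group.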
A general note: In the carrageenan paw model, swelling and tenderness develop within hours.

In assay [4] the target is T2, Polyunsaturated fatty acid 5-lipoxygenase (Homo sapiens) (UniProt P09917).
T2 sequence (whole entry): T1 sequence (P09917 whole entry)
The assay is described as follows: Inhibition of human recombinant 5-LOX expressed in Escherichia coli BL21 using arachidonic acid as substrate assessed as remaining enzyme activity by measuring LTB4 formation at 10 uM preincubated for 15 mins measured after 10 mins by HPLC analysis. The gist of the method:
as §1

The target of assay [5] is T2, Polyunsaturated fatty acid 5-lipoxygenase (Homo sapiens). Kind of assay: Inhibition of 5-LOX in human intact polymorphonuclear leukocytes assessed as remaining enzyme activity at 10 uM preincubated for 15 mins with CaCl2, A23187 measured after 10 mins by HPLC analysis. The gist of the method:
as §2

Assay [6] has as its system Mus musculus. The assay is described as follows: Antiinflammatory activity in ICR mouse assessed as reduction in carrageenan-induced paw oedema volume at 4 mg/kg, ip administered 30 mins before carrageenan challenge measured after 4 hrs by hydroplethysmometer. The assay is classed as functional. The arrangement: scale not given: the % may be the effect or the level left. A digest of the protocol: as §3

In assay [7] the target is T3, Prostaglandin E synthase (Homo sapiens) (UniProt O14684).
T3 sequence (whole entry): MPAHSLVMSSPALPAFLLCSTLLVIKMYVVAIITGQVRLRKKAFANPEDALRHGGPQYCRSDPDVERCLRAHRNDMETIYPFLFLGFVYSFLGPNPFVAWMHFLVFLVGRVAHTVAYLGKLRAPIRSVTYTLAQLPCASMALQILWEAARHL
The assay is described as follows: Inhibition of IL-1beta-activated m-PGES-1 in microsome of human A549 cells assessed as PGE2 formation at 10 uM preincubated for 15 mins followed by PGH2 addition measured after 1 min by RP-HPLC analysis. The assay is classed as cell-based. The gist of the method:
(§4)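 Microsomes from A549 cells prepared by sonication and differential centrifugation (10,000 g, then 174,000 g), stored at −80 °C. Diluted in 0.1 M potassium phosphate pH 7.4 with 2.5 mM glutathione and preincubated with compound (DMSO vehicle, 1% final) 15 min at 4 °C. Started with 20 µM PGH₂ (final), run 1 min at 4 °C, stopped with FeCl₂/citric acid plus 11β-PGE₂ internal standard. PGE₂ isolated by C18 SPE and quantified by RP-HPLC with UV at 195 nm. IC50 from three determinations at 0.1, 1 and 10 µM.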

For assay [8], the target named is T3, Prostaglandin E synthase (Homo sapiens). The assay is described as follows: Inhibition of IL-1beta-activated m-PGES-1 in microsome of human A549 cells assessed as remaining enzyme activity by measuring PGE2 formation at 10 uM preincubated for 15 mins followed by PGH2 addition measured after 1 min by RP-HPLC analysis. The format is cell-based. The gist of the method: as §4

The target in assay [9] is T2, Polyunsaturated fatty acid 5-lipoxygenase (Homo sapiens). The assay is described as follows: Inhibition of human recombinant 5-LOX expressed in Escherichia coli BL21 using arachidonic acid as substrate assessed as remaining enzyme activity by measuring LTB4 formation at 1 uM preincubated for 15 mins measured after 10 mins by HPLC analysis. The gist of the method:
as §1

Assay [10] concerns Mus musculus. Kind of assay: Antiinflammatory activity in ICR mouse assessed as reduction in carrageenan-induced paw oedema volume at 1 to 4 mg/kg, ip administered 30 mins before carrageenan challenge measured after 2 to 4 hrs by hydroplethysmometer relative to vehicle-treated control. The assay is classed as functional, organism-based. The gist of the method: as §3
In the next assay the target is T4, Prostaglandin E synthase (Homo sapiens, UniProt O14684).
T4 sequence (O14684 whole entry): T3 sequence (whole entry)
The assay is described as follows: Inhibition of IL-1beta-activated m-PGES-1 in microsome of human A549 cells assessed as PGE2 formation preincubated for 15 mins followed by PGH2 addition measured after 1 min by RP-HPLC analysis. The format is cell-based. A digest of the protocol:
as §4

Regarding `CCOC(=O)c1c(CSc2ccccc2Cl)[nH]c2c1cc(OCC)c1ccccc12`, the results for the IC50 in assay [1] and in assay [2] were 2040 nM and 1260 nM, respectively.
For `CCOC(=O)c1c(CSc2ccc(Cl)c(Cl)c2)[nH]c2c1cc(O)c1ccccc12`, in that order: 930 nM and 237 nM.
With `CCOC(=O)c1c(CSc2ccccc2C)[nH]c2c1cc(O)c1ccccc12`, the half-inhibitory concentration (IC50) (as a rule, the concentration at which inhibition is half-maximal) in assay [1] worked out at 330 nM; in [2], 255 nM.
Take `CC(c1cc2ccccc2s1)N(O)C(N)=O` (configuration not stated) [ZILEUTON]: the Activity in the assay with Mus musculus [3] is recorded as 38.2%.
With `CCOC(=O)c1c(CSc2ccccc2Cl)n(C)c2c1cc(OC)c1ccccc12`, the IC50 in assay [1] and in [2] was above 10000 nM each time. In addition, the Activity in [4] is 98.7%; in assay [5], 97.6%.
For the compound `CCOC(=O)c1c(CSc2c(C)cc(C)cc2C)n(C)c2ccc(O)cc12`, the results for the Activity (in the assay with Mus musculus [6]; in assay [8]) were 60.9% and 87.3%, respectively. In [7], the inhibition – broadly, the percentage by which the read-out fell short of the control – was found to be 27.8%.
Take `CCOC(=O)c1c(CSc2c(C)cccc2C)[nH]c2c1cc(O)c1ccccc12`: the results for the IC50 in [1] and in assay [2] were above 1000 nM and 170 nM, respectively. For the same compound, the Activity in assay [9] is 65.9%.
For the compound `CCOC(=O)c1c(CSc2ccccc2Cl)n(CC)c2c1cc(OCC)c1ccccc12`, the IC50 in assay [1] and in assay [2] was above 10000 nM each time. Also, the Activity was determined as 99.4% in assay [4] and 95.5% in assay [5].
For the compound `CCOC(=O)c1c(CSc2ccccc2Cl)n(C)c2c1cc(O)c1ccccc12`, the IC50 in [1] and in [2] was above 10000 nM throughout. For the same compound, the results for the Activity in assay [4] and in [5] were 81.4% and 61.9%, respectively.
With `CCOC(=O)c1c(CSc2cc(C)cc(C)c2)[nH]c2c1cc(O)c1ccccc12`, the results for the IC50 in assay [1] and in assay [2] were above 1000 nM and 290 nM, respectively. The Activity in assay [9] is 63%.
In the case of `CCOC(=O)c1c(CSc2ccccc2Cl)[nH]c2c1cc(OC)c1ccccc12`, the IC50 stood at 1740 nM in [1] and 1150 nM in [2].
With `CCOC(=O)c1c(CSc2cccc(Cl)c2Cl)[nH]c2c1cc(O)c1ccccc12`, the IC50 was above 1000 nM in [1] and 657 nM in [2]. The Activity in [9] worked out at 72%.
In the case of `CCOC(=O)c1c(CSc2cc(Cl)cc(Cl)c2)[nH]c2c1cc(O)c1ccccc12`, the results for the IC50 (in assay [1]; in assay [2]; on Prostaglandin E synthase) were 220 nM, 240 nM and 13800 nM, respectively. Besides, the outcome in the assay on Mus musculus [10] was Active. In the assay on Mus musculus [6], the Activity is reported as 60%.
As for `CCOC(=O)c1c(CSc2cccc(Cl)c2)[nH]c2c1cc(O)c1ccccc12`, the IC50 in assay [1] was above 1000 nM; in assay [2], 257 nM. For the same compound, the Activity in [9] turned out to be 63.8%.
With `CCOC(=O)c1c(CSc2c(Cl)cccc2Cl)[nH]c2c1cc(O)c1ccccc12`, the IC50 in [1] was found to be 170 nM; in assay [2], 190 nM; on Prostaglandin E synthase it was 1330 nM. For the same compound, the outcome in the assay with Mus musculus [10] was inactive. Further, the Activity with Mus musculus [6] amounted to 9.1%.
With `CCOC(=O)c1c(CSc2ccccc2Cl)[nH]c2c1cc(O)c1ccccc12`, the IC50 in assay [1] is 820 nM; in assay [2], 182 nM.
In the case of `CCOC(=O)c1c(CSc2c(C)cc(C)cc2C)[nH]c2c1cc(O)c1ccccc12`, the half-inhibitory concentration (IC50) was 200 nM in [1], 370 nM in assay [2] and 1930 nM at Prostaglandin E synthase. The Activity in the assay on Mus musculus [6] is recorded as 77.4%.
